Measured values published in PMC10336577 (Saudi Pharmaceutical Journal : SPJ, 2023).
Values after ≈ are worked out from the molar mass of the structure shown. Values joined by “and” are separate entries in the source; they are usually repeats but may differ in a detail not shown here. Equal entries are not always repeated. Where two headings read alike, the source gives them in different places.

Legend:
MCF-7 cell line [1] = experiment: MTT cytotoxicity assay, MCF-7; type: cell-based; settings: for IC50: Homo sapiens, MCF7, 24 h, read-out: IC50, MCF-7
Outline: (§1)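 Human lines were obtained from ATCC. MCF-7 and MDA-MB-231 were grown in DMEM with 10% FBS, and MCF-10A in DMEM-F12 with 10% FBS, all at 37 °C, 5% CO2. Cells were seeded at 1×10^4 per well, given varying concentrations of extract or test compound, and PBS-washed after 24 h. MTT was applied for 4 h at 37 °C and formazan dissolved in DMSO, with absorbance read at 570 nm. Hydrogen peroxide was the positive control. Runs were done in triplicate, with % viability and IC50 calculated.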

MDA-MB-231 cell line [2] = experiment: MTT cytotoxicity assay, MDA-MB-231; type: cell-based; settings: for IC50: Homo sapiens, MDA-MB-231, 24 h, read-out: IC50, MDA-MB-231
Outline: as §1

[3] = test system: MCF-10A non-tumorigenic breast epithelial cell line; experiment: MTT cytotoxicity assay, MCF-10A; type: cell-based; settings: 24 h; for IC50: Homo sapiens, MCF-10A, read-out: IC50, MCF-10A
Outline: as §1

MDA-MB-231 cell line [4] = experiment: Annexin V-FITC/PI flow cytometry, MDA-MB-231; type: cell-based; settings: 48 h; for viable cells, MDA-MB-231: quadrant LL, highest doses of compounds; for early apoptotic cells, MDA-MB-231: quadrant LR; for necrotic cells, MDA-MB-231: quadrant UL; for late apoptotic cells, MDA-MB-231: quadrant UR
cells = experiment: Cell death type; type: cell-based
Outline: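 MCF-7, MDA-MB-231 and MCF-10A cells were seeded at 3×10^5 cells per well in six-well plates and held 24 h at 37 °C, 5% CO2. They were exposed 48 h to the highest test-compound doses, trypsinised, PBS-washed and pelleted at 1500 rpm for 5 min. Cells were stained with Annexin V-FITC/PI in 1X binding buffer for 15 min at 37 °C in the dark, then run by flow cytometry. Viable, early/late apoptotic and necrotic cells are given as % of total, in triplicate.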

[5] = test system: DMS-114 human lung cancer cell line; settings: ref Manthey and Guthrie, 2002; cited from earlier work
[6] = test system: HT-29 colon cancer cell line; settings: ref Manthey and Guthrie, 2002; cited from earlier work
[7] = test system: DU-145 prostate cancer cell line; settings: ref Manthey and Guthrie, 2002; cited from earlier work
[8] = test system: SK-MEL5 melanoma cancer cell line; settings: ref Manthey and Guthrie, 2002; cited from earlier work
[9] = test system: DU145 prostate cancer cell; settings: ref Lewinska et al., 2015, cited from earlier work
A431 cells = settings: MTT assay; ref Buddhan and Manoharan, 2017; cited from earlier work
[10] = test system: IGROV-1 human ovary cell line; settings: ref Znati et al., 2014; cited from earlier work
[11] = test system: OVCAR-3 human ovary cell line; settings: ref Znati et al., 2014; cited from earlier work
[12] = test system: HCT-116 human colon cancer cell line; settings: ref Znati et al., 2014; cited from earlier work
[13] = test system: HEP-G2 hepatocellular carcinoma cells; settings: 25–400 μg/mL, 72 h, MTT assay; ref Gevrenova et al., 2016; cited from earlier work
[14] = test system: breast cancer cell lines (MCF-7 and MDA-MB-231); experiment: MTT cytotoxicity on the breast cancer cell lines; type: cell-based; settings: MCF-7 and MDA-MB-231, MTT
[15] = test system: MIA PaCa-2 pancreatic cancer cell line; settings: read-out: IC50, MIA PaCa-2; ref Boukes and Venter, 2016; cited from earlier work
[16] = test system: INS-1 pancreatic cancer cell line; settings: read-out: IC50, INS-1; ref Boukes and Venter, 2016; cited from earlier work
[17] = test system: A549 human non-small cell lung cancer cell line; settings: ref Yang et al., 2017, cited from earlier work
MCF-7 cell line [18] = experiment: Annexin V-FITC/PI flow cytometry, MCF-7; type: cell-based; settings: 48 h
[19] = test system: HeLa human uterine carcinoma; settings: ref Sun et al. 2006; cited from earlier work
[20] = test system: Bel-7402 human hepatocellular carcinoma; settings: ref Sun et al. 2006; cited from earlier work
[21] = test system: A375-S2 human malignant melanoma; settings: ref Sun et al. 2006; cited from earlier work
[22] = test system: SGC-7901 human gastric cancer cell line; settings: ref Sun et al. 2006; cited from earlier work
[23] = test system: HT-1080 fibrosarcoma cell line; settings: ref Rajendra et al., 2011, cited from earlier work
[24] = test system: BT-20 human breast cancer cell line; settings: read-out: IC50, BT-20; ref Bender and Atalay, 2018; cited from earlier work
[25] = test system: SK-BR-3 human breast cancer cell line; settings: read-out: IC50, SK-BR-3; ref Bender and Atalay, 2018; cited from earlier work
[26] = test system: MDA-MB-468 human breast cancer cell line; settings: read-out: IC50, MDA-MB-468; ref Bender and Atalay, 2018; cited from earlier work
[27] = test system: PLC/PRF/5 hepatocellular carcinoma cell line; settings: 100 µM; ref Refolo et al., 2018; cited from earlier work
[28] = test system: HepG2 hepatocellular carcinoma cell line; settings: 100 µM; ref Refolo et al., 2018; cited from earlier work
[29] = MTT assay, 24 h, ± standard deviation

COc1ccc(-c2cc(=O)c3c(O)cc(O[C@@H]4O[C@H](CO[C@@H]5O[C@@H](C)[C@H](O)[C@@H](O)[C@H]5O)[C@@H](O)[C@H](O)[C@H]4O)cc3o2)cc1O [Compound 1, Diosmetin-7-O-rutinoside]
IC50 (MCF-7 cell line [1]): 13.7 ± 11 µg/mL (≈ 22.4 µM) | IC50 (MDA-MB-231 cell line [2]): 12.9 ± 12.2 µg/mL (≈ 21.2 µM) | IC50 [3]: 8.66 ± 20.5 µg/mL (≈ 14.2 µM) | viable cells, MDA-MB-231 (MDA-MB-231 cell line [4]): 56% | type of cell death causing the cytotoxic effect (cells): necrosis | concentration up to which no cytotoxic activity was shown, DMS-114 [5]: > 200 µM | concentration up to which no cytotoxic activity was shown, HT-29 [6]: > 200 µM | concentration up to which no cytotoxic activity was shown, DU-145 [7]: > 200 µM | concentration up to which no cytotoxic activity was shown, SK-MEL5 [8]: > 200 µM | DU145 cell viability ([9]; 50 µM): 70% | DU145 cell viability ([9]; 250 µM): 40% | IC50, A431 (A431 cells): 45 µg/mL (≈ 73.9 µM)

COc1cc(-c2oc3cc(O)cc(O)c3c(=O)c2O[C@@H]2O[C@H](CO[C@@H]3O[C@@H](C)[C@H](O)[C@@H](O)[C@H]3O)[C@@H](O)[C@H](O)[C@H]2O)ccc1O [Compound 2, Isorhamnetin-3-O-rutinoside]
IC50 (MCF-7 cell line [1]): 137 ± 8.62 µg/mL (≈ 220 µM) | IC50 (MDA-MB-231 cell line [2]): 77.8 ± 39.9 µg/mL (≈ 125 µM) | IC50 [3]: 133 ± 23.5 µg/mL (≈ 214 µM) | viable cells, MDA-MB-231 (MDA-MB-231 cell line [4]): 63% | concentration up to which no cytotoxic activity was shown, IGROV-1 [10]: > 100 µM | concentration up to which no cytotoxic activity was shown, OVCAR-3 [11]: > 100 µM | concentration up to which no cytotoxic activity was shown, HCT-116 [12]: > 100 µM | hepatoprotective activity, HEP-G2 [13]: no significant hepatoprotective activity

O=c1c(O[C@@H]2O[C@H](CO)[C@H](O)[C@H](O)[C@H]2O)c(-c2ccc(O)c(O)c2)oc2cc(O)cc(O)c12 [Compound 3, Quercetin-3-O-galactoside]
IC50 (MCF-7 cell line [1]): 147 ± 7.32 µg/mL (≈ 317 µM) | IC50 (MDA-MB-231 cell line [2]): 141 ± 14 µg/mL (≈ 304 µM) | IC50 [3]: 127 ± 12.5 µg/mL (≈ 273 µM) | concentration up to which no cytotoxic activity was shown [14]: > 100 µg/mL | viable cells, MDA-MB-231 (MDA-MB-231 cell line [4]): 46% | early apoptotic cells, MDA-MB-231 (MDA-MB-231 cell line [4]): 22% | necrotic cells, MDA-MB-231 (MDA-MB-231 cell line [4]): 6% | late apoptotic cells, MDA-MB-231 (MDA-MB-231 cell line [4]): 26% | IC50 [15]: 50 µM | IC50 [16]: 50 µM | cell viability of A549 ([17]; 10–100 µM, time- and dose-dependent): inhibited cell viability | percentage of apoptotic cells, A549 ([17]; 24 h, dose-dependent): significant increase

O=C(O)/C=C/c1ccc(O)c(O)c1 [Compound 4, Caffeic acid]
IC50 (MCF-7 cell line [1]): 40.3 ± 2.84 µg/mL (≈ 224 µM) | IC50 (MDA-MB-231 cell line [2]): 64 ± 4.11 µg/mL (≈ 355 µM) | IC50 [3]: 149 ± 14.1 µg/mL (≈ 825 µM) | early apoptotic cells, MCF-7 (MCF-7 cell line [18]; quadrant LR, doses as b44): 52% | necrotic cells, MCF-7 (MCF-7 cell line [18]; quadrant UL, doses as b44): 3% | late apoptotic cells, MCF-7 (MCF-7 cell line [18]; quadrant UR, doses as b44): 13% | viable cells, MDA-MB-231 (MDA-MB-231 cell line [4]): 30% | early apoptotic cells, MDA-MB-231 (MDA-MB-231 cell line [4]): 52% | necrotic cells, MDA-MB-231 (MDA-MB-231 cell line [4]): 3% | late apoptotic cells, MDA-MB-231 (MDA-MB-231 cell line [4]): 13% | concentration up to which no cytotoxic activity was shown, HeLa [19]: > 100 µg/mL | concentration up to which no cytotoxic activity was shown, Bel-7402 [20]: > 100 µg/mL | concentration up to which no cytotoxic activity was shown, A375-S2 [21]: > 100 µg/mL | concentration up to which no cytotoxic activity was shown, SGC-7901 [22]: > 100 µg/mL | cell viability, HT-1080 ([23]; 50 µg/mL): 15% | inhibition of HT-1080 cell line ([23]; 30, 40, and 50 μg/mL): notably inhibited

O=C(/C=C/c1ccc(O)c(O)c1)O[C@@H]1C[C@](O)(C(=O)O)C[C@@H](O)[C@H]1O [Compound 5, Chlorogenic acid]
IC50 (MCF-7 cell line [1]): 371 ± 9.49 µg/mL (≈ 1050 µM) | IC50 (MDA-MB-231 cell line [2]): 361 ± 4.83 µg/mL (≈ 1020 µM) | IC50 [3]: 356 ± 19.1 µg/mL (≈ 1010 µM) | concentration up to which no cytotoxic activity was shown [14]: > 360 µg/mL | viable cells, MDA-MB-231 (MDA-MB-231 cell line [4]): 51% | IC50 [24]: 1100 µM | IC50 [25]: 882 µM | IC50 [26]: 940 µM | effect on Regorafenib-mediated cell growth inhibition, PLC/PRF/5 [27]: enhanced | effect on Regorafenib-mediated cell growth inhibition, HepG2 [28]: enhanced

OO [Compound H2O2, hydrogen peroxide, reference compound]
IC50, MCF-7 (MCF-7 cell line [1]; [29]): 7.45 ± 12.77 µg/mL and 10.11 ± 0.90 µg/mL and 11.97 ± 6.72 µg/mL and 9.91 ± 0.31 µg/mL | IC50, MDA-MB-231 (MDA-MB-231 cell line [2]; [29]): 8.48 ± 3.53 µg/mL and 11.86 ± 2.43 µg/mL and 11.45 ± 1.52 µg/mL | IC50, MCF-10A ([3]; MTT assay, ± standard deviation): 10.32 ± 3.60 µg/mL and 11.40 ± 3.60 µg/mL and 9.77 ± 8.56 µg/mL and 12.58 ± 9.77 µg/mL | percentage of cell death, MCF-7 (MCF-7 cell line [18]; doses as b44): 70% | viable cells, MCF-7 (MCF-7 cell line [18]; quadrant LL, H2O2 17, Compound 1 24, 2 156, 3 372, 4 30, 5 710, 6 60 µg/mL): 30% | percentage of cell death, MDA-MB-231 (MDA-MB-231 cell line [4]): 79% | viable cells, MDA-MB-231 (MDA-MB-231 cell line [4]): 21%
